# Assays:
# [1] = biological target: T1, Polyunsaturated fatty acid 5-lipoxygenase (Rattus norvegicus, UniProt P12527); test: Inhibitory activity against the production of leukotriene B4 (LTB4) in glycogen-induced peritoneal cells of rat; assay type: functional
# T1 sequence (P12527 whole entry): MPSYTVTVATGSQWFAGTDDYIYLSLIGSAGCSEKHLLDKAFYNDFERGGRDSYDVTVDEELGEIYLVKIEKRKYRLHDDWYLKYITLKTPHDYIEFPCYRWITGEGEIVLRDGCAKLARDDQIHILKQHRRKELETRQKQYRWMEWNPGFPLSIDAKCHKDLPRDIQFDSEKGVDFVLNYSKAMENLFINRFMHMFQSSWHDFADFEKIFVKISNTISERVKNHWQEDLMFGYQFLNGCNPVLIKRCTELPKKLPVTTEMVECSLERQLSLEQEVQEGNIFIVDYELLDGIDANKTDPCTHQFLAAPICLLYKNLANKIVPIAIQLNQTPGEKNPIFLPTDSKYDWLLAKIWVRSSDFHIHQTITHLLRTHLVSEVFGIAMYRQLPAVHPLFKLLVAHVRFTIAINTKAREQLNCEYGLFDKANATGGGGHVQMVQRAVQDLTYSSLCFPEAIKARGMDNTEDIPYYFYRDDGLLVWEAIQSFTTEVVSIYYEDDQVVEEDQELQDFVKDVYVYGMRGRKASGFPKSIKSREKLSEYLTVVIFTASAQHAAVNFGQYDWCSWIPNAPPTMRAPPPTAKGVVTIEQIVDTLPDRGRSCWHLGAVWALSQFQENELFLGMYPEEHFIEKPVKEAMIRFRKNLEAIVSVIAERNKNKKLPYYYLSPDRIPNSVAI
# In short: (§1)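 Peritoneal leukocytes elicited in male F344 rats by ip 6% glycogen, suspended in Ca/Mg-free HBSS (5 × 10⁶ cells/mL). Cells preincubated 5 min at 37 °C with compound or vehicle (0.1% DMSO/0.1% BSA), stimulated with A23187 (4 μM, 10 min, 37 °C), stopped with BW755C. LTB₄, TXB₂ and PGE₂ in supernatant by radioimmunoassay. Duplicate points; IC50 by probit analysis.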
# [2] = Tested for the suppression ratio, the difference between the amount of LTB4 produced in the test groups and the control group at the dosage of 100 mg/kg; assay type: functional
# In short: (§2)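 Male F344 rats (9 weeks, fasted 2 days) given a single intracolonic dose of 30 mg TNB in 0.25 mL 50% ethanol. Day 7: one oral dose in 0.5% MC, or vehicle. Killed 6 h later; colon incubated with A23187 (2 μg/mL) in Tyrode, 15 min, 37 °C. Eicosanoids by radioimmunoassay. Suppression versus vehicle controls; mean ± SEM.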
# [3] = Tested for the suppression ratio, the difference between the amount of TXB2 produced in the test groups and the control group at the dosage of 100 mg/kg; assay type: functional; in short: as §2
# Thromboxane-A synthase [4] = biological target: T2, Thromboxane-A synthase (Homo sapiens, UniProt P24557); test: Tested for inhibitory activity against thromboxane A2 (TXA2) synthetase in microsome of human platelets
# T2 sequence (P24557 whole entry): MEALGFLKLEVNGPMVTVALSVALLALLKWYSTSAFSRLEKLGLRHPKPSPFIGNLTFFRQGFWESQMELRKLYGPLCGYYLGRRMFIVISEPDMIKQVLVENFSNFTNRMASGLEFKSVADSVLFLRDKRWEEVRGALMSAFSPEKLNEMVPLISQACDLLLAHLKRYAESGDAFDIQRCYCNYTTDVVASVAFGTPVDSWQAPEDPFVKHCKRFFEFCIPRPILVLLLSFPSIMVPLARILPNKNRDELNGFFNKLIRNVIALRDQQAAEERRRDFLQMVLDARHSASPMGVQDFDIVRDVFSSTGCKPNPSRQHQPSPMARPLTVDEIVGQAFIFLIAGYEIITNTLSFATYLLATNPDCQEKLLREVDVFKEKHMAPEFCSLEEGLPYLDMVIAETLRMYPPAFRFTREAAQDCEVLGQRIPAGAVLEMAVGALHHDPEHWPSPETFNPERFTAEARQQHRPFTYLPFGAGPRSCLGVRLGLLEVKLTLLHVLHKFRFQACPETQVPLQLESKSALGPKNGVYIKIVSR
# In short: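 Platelet microsome fraction (105000g) resuspended in 50 mM Tris-HCl-saline, pH 7.4, with 10 μM indomethacin. 20 μg protein preincubated 5 min at 25 °C with compound, PGH₂ (1 μg/mL) for 1 min at 25 °C, citric acid/ethanol stop. TXB₂ by radioimmunoassay. Duplicate points; IC50 by probit analysis.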
# [5] = biological target: Cyclooxygenase (Rattus norvegicus); test: Inhibitory activity against the production of prostaglandin E2 (PGE2) in glycogen-induced peritoneal cells of rat
# [6] = Tested for inhibitory activity against thromboxane B2 (TXB2) in human platelets
# In short: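 Washed human platelets (3 × 10⁸ cells/mL) in Tris-HCl-saline, pH 7.4, with 10 μM indomethacin. Preincubated 5 min at 25 °C with compound, PGH₂ (1 μg/mL) for 3 min at 25 °C, citrate/ethanol stop. TXB₂ in supernatant by radioimmunoassay. Duplicate points; IC50 by probit analysis.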
# Rattus norvegicus [7] = test: Tested for the ability to decrease lesion area in the colon of the TNB/ethanol-induced chronic colitis rats at the dosage of 100 mg/kg/day; assay type: functional
# In short: (§3)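 TNB/ethanol colitis rats dosed orally (0.5% MC suspension) once daily for 11 days from day 3, killed day 14. Ethanol-only group as baseline. Colonic MPO activity measured; lesion area (mm²/colon) by stereomicroscope. % inhibition = [1 − (test − ethanol)/(control − ethanol)] × 100. Mean ± SEM.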
# [8] = Tested for the suppression ratio, the difference between the amount of PGE-2 produced in the test groups and the control group at the dosage of 100 mg/kg; assay type: functional; in short: as §2
# Thromboxane-A synthase [9] = biological target: T3, Thromboxane-A synthase (Rattus norvegicus, UniProt P49430); test: Inhibitory activity against the production of thromboxane B2 (TXB2) in glycogen-induced peritoneal cells of rat; assay type: functional; in short: as §1
# T3 sequence (P49430 whole entry): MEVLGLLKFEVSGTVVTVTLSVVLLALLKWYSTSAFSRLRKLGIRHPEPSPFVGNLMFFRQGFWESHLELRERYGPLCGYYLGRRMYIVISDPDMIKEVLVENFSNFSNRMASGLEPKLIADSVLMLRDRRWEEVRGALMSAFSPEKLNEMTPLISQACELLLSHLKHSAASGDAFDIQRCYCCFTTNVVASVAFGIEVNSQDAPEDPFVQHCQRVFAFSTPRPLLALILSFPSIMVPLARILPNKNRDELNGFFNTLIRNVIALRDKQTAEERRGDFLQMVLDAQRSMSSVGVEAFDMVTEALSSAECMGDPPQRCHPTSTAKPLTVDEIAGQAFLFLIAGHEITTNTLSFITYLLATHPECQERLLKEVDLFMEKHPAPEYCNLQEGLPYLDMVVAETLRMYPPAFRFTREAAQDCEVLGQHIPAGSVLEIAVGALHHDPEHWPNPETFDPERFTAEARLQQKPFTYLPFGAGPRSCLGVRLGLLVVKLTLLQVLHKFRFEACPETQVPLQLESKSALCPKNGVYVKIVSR
# [10] = biological target: T1, Polyunsaturated fatty acid 5-lipoxygenase; test: Tested for inhibitory activity against 5-lipoxygenase in microsome of RBL-1 cells; assay type: cell-based
# In short: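 RBL-1 cells sonicated at 0 °C in 50 mM phosphate, pH 7.4, with 0.25 M sucrose and 1 mM EDTA. Homogenate preincubated 5 min at 37 °C with compound plus 2 mM glutathione, then arachidonic acid (0.2 mM) for 10 min at 37 °C. Formic acid stop, CHCl₃/MeOH extraction, 5-HETE by HPLC. Duplicate points; IC50 by probit analysis.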
# Homo sapiens [11] = organism: Homo sapiens; test: Tested for inhibitory activity against the production of prostaglandin E2 (PGE2) in human whole blood; assay type: functional, organism-based
# In short: (§4)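 Heparinized (10 U/mL) fresh blood from healthy volunteers, 0.4 mL aliquots, preincubated 5 min at 37 °C with compound or vehicle (0.1% DMSO/0.1% BSA). A23187 (40 μM) added for 20 min. LTB₄, TXB₂, PGE₂ in plasma by radioimmunoassay. Duplicate points; IC50 by probit analysis.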
# Homo sapiens [12] = organism: Homo sapiens; test: Tested for inhibitory activity against the production of leukotriene B4 (LTB4) in human whole blood; assay type: functional, organism-based; in short: as §4
# Homo sapiens [13] = organism: Homo sapiens; test: Tested for inhibitory activity against the production of thromboxane B2 (TXB2) in human whole blood; assay type: functional, organism-based; in short: as §4
# Homo sapiens [14] = organism: Homo sapiens; test: Tested for inhibitory activity against leukotriene B4 (LTB4) in human neutrophils; assay type: functional, organism-based
# In short: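 Human blood neutrophils from heparinized blood (dextran sedimentation, Percoll gradient), 1 × 10⁶ cells/mL in Ca/Mg-free HBSS. Preincubated 5 min at 37 °C with compound or vehicle, A23187 (4 μM) for 10 min. LTB₄ in cell-free supernatant by radioimmunoassay. Duplicate points; IC50 by probit analysis.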
# Rattus norvegicus [15] = test: Tested for the ability to decrease lesion area in the colon of the TNB/ethanol-induced chronic colitis rats at the dosage of 500 mg/kg/day; assay type: functional; in short: as §3
Structure (SMILES),IC50 [1] [nM],IC50 [5] [nM],inhibition in vivo at 100 mg/kg/day (Rattus norvegicus [7]) [%],IC50 (Thromboxane-A synthase [9]) [nM],further results
CCNc1nc2c(C)c(Cc3cccnc3)c(O)c(C)c2s1,230,> 100000,48,650,Suppression ratio [2]: 83%; Suppression ratio [3]: 67%; IC50 (Thromboxane-A synthase [4]): 390 nM; IC50 [6]: 2300 nM; Suppression ratio [8]: 8%
CNc1nc2c(Cc3cccnc3)c(OC)c(O)c(C)c2s1,170,,,1300,
CCNc1nc2c(C)c(C)c(O)c(Cc3cccnc3)c2s1,< 100,> 100000,64,2000,Suppression ratio [2]: 89%; Suppression ratio [3]: 53%; IC50 (Thromboxane-A synthase [4]): 810 nM; IC50 [10]: 270 nM; IC50 (Homo sapiens [11]): > 100000 nM; IC50 [6]: 4300 nM; IC50 (Homo sapiens [12]): 500 nM; IC50 (Homo sapiens [13]): 34800 nM; Suppression ratio [8]: 41%
CNc1nc2c(C)c(Cc3cccnc3)c(O)c(C)c2s1.Cl.Cl,300,> 100000,,< 100,
COc1cc2nc(NCc3cccnc3)sc2c(OC)c1O,90,,,5500,
CCNc1nc2c(Cc3cccnc3)c(C)c(O)c(C)c2s1,< 100,,57,100,IC50 (Thromboxane-A synthase [4]): 10 nM; IC50 [10]: 910 nM; IC50 (Homo sapiens [11]): > 91000 nM; IC50 [6]: 60 nM; IC50 (Homo sapiens [12]): 1100 nM; IC50 (Homo sapiens [14]): < 100 nM; IC50 (Homo sapiens [13]): 560 nM
Cc1c(O)c2ccccc2c2nc(NCc3cccnc3)sc12,1600,5500,,4000,
CCc1c(O)c(OC)c(Cc2cccnc2)c2nc(NC)sc12,< 100,> 100000,,330,
Cc1cc(O)c(C)c2sc(NCc3cccnc3)nc12,< 100,,71,4400,
Oc1cc(-c2ccccc2)c2nc(NCc3cccnc3)sc2c1,7000,9600,,1400,
COc1c(O)c(C)c2sc(N)nc2c1Cc1cccnc1.Cl.Cl,170,> 100000,,110,
Cc1c(O)c(C)c2sc(NCc3ccc(S(N)(=O)=O)cc3)nc2c1C,,,,,Suppression ratio [2]: 86%; Suppression ratio [3]: 0%; IC50 [10]: 210 nM; IC50 (Homo sapiens [11]): > 100000 nM; IC50 [6]: > 100000 nM; IC50 (Homo sapiens [12]): 24000 nM; IC50 (Homo sapiens [13]): 42000 nM; Suppression ratio [8]: 0%
CCCNc1nc2c(Cc3cccnc3)c(C)c(O)c(C)c2s1.Cl.Cl,< 100,> 100000,,90,
Cc1c(O)c(C)c2sc(N)nc2c1Cc1cccnc1,190,,,2,
CCc1c(O)c(OC)c(Cc2cccnc2)c2nc(N)sc12,150,,,180,
O=C(O)c1cc(/N=N/c2ccc(S(=O)(=O)Nc3ccccn3)cc2)ccc1O [SULFASALAZINE],,,,,inhibition in vivo at 500 mg/kg/day (Rattus norvegicus [15]): 16%
Cc1c(O)c(Cc2cccnc2)c2sc(N)nc2c1C.Cl.Cl,250,> 100000,,5300,
CNc1nc2c(Cc3cccnc3)c(C)c(O)c(C)c2s1,,,39,,IC50 (Thromboxane-A synthase [4]): 9 nM; IC50 [10]: 230 nM; IC50 (Homo sapiens [11]): > 90000 nM; IC50 [6]: 80 nM; IC50 (Homo sapiens [12]): 830 nM; IC50 (Homo sapiens [13]): 1100 nM
Cc1c(O)c(C)c2sc(NCc3cccnc3)nc2c1C,< 100,,81,2000,

# Source: ChEMBL document CHEMBL1127462, “Novel dual inhibitors of 5-lipoxygenase and thromboxane A2 synthetase: synthesis and structure-activity relationships of 3-pyridylmethyl-substituted 2-amino-6-hydroxybenzothiazole derivatives” (J Med Chem, 1994)
